Experimental data as given in ChEMBL document CHEMBL5055621, “Synthesis and Characterization of the Novel Rodent-Active and CNS-Penetrant P2X7 Receptor Antagonist Lu AF27139” (J Med Chem, 2021).
≈ marks a conversion by molar mass, not a printed value.

Tests used:
P2X purinoceptor 7 = biological target: T1, P2X purinoceptor 7 (Rattus norvegicus, UniProt Q64663); assay: Displacement of [3H]-A-804598 from rat P2X7 receptor expressed in HEK293 cell membrane by in vitro binding assay; type: cell membranes
T1 sequence (Q64663 whole entry): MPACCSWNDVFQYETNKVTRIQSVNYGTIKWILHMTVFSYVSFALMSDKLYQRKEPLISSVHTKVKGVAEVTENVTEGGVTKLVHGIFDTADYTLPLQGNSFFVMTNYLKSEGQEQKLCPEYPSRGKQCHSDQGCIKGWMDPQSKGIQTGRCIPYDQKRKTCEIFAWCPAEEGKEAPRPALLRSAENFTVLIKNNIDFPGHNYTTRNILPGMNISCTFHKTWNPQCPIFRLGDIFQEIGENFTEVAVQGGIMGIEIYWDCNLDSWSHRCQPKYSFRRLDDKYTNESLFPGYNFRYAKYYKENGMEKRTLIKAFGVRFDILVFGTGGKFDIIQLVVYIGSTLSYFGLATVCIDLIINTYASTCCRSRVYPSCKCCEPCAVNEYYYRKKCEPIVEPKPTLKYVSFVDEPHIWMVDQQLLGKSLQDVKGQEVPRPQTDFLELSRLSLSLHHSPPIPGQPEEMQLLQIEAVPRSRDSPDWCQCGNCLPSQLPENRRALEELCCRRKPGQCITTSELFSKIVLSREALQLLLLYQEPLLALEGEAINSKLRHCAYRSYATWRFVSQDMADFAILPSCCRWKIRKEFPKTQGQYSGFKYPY

Cytochrome P450 2B6 = biological target: T2, Cytochrome P450 2B6 (Homo sapiens, UniProt P20813); assay: Time dependent inhibition of CYP2B6 (unknown origin) upto 25 uM; type: ADME
T2 sequence (P20813 whole entry): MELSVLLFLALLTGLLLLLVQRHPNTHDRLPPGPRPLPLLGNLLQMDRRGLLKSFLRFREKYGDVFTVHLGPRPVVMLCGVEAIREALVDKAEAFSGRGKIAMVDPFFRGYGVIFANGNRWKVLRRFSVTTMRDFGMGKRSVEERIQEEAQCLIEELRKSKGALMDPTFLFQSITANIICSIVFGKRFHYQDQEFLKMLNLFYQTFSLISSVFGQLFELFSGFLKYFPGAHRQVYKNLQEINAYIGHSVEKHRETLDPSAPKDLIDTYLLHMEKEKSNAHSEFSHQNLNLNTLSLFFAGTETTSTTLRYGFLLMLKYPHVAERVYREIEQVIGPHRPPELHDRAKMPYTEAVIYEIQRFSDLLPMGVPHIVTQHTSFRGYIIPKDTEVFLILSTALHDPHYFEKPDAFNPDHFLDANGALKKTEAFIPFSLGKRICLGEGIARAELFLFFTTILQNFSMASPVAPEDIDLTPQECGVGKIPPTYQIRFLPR

[1] = Induction of CYP3A4 mRNA expression in human primary hepatocytes at 10 uM; type: ADME, cell-based, Hepatocyte
How it was run: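 Human hepatocytes were exposed to 10 μM compound. CYP3A4 mRNA was measured as the relative increase, with rifampin at 10 μM as reference inducer.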

[2] = Free plasma concentration in rat at 1 mg/kg, po after 1 hr by ex vivo equilibrium dialysis; type: ADME, organism-based
How it was run: (§1)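 Male Sprague–Dawley rats were dosed orally at 1–100 mg/kg, and total plasma concentration was measured at 1 and 2 h. This was multiplied by fraction unbound from ex vivo equilibrium dialysis; mean ± SEM, n = 3 animals.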

[3] = Tmax in male rat at 150 mg/kg, po after 7 days; type: ADME, organism-based; conditions: in vivo, time 7 day
[4] = Free plasma concentration in rat at 3 mg/kg, po after 1 hr by ex vivo equilibrium dialysis; type: ADME, organism-based; how it was run: as §1
[5] = Thermodynamic solubility of the compound by shake flask HPLC method; type: physicochemical; conditions: read-out: Therm_solubility
How it was run: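 Thermodynamic solubility was measured by shake flask with HPLC quantification.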

[6] = biological target: T3, Potassium voltage-gated channel subfamily KQT member 1 (Homo sapiens, UniProt P51787); assay: Inhibition of human KCNQ1 at 10 uM
T3 sequence (P51787 whole entry): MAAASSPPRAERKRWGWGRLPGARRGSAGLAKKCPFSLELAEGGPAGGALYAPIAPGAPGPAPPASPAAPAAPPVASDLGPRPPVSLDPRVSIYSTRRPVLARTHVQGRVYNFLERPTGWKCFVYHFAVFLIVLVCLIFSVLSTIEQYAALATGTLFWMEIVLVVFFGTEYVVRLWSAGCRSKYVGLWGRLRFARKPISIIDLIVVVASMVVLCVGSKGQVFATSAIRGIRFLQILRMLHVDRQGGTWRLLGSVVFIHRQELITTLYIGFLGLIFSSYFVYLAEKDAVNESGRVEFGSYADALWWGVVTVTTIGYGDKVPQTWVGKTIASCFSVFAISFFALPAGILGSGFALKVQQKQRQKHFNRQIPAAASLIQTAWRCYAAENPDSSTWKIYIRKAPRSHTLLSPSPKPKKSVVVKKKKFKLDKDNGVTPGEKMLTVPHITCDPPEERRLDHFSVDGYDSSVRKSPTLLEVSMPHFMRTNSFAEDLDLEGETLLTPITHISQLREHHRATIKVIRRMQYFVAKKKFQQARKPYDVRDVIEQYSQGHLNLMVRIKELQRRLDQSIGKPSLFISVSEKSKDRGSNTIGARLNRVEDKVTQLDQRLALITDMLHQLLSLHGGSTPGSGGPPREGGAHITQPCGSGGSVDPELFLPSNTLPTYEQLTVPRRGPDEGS
How it was run: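 Human Nav1.5, Cav1.2 and KCNQ1/minK channels were tested at 10 μM.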

[7] = Free plasma concentration in rat at 100 mg/kg, po after 2 hrs by ex vivo equilibrium dialysis; type: ADME, organism-based; how it was run: as §1
Cytochrome P450 2C9 = Cytochrome P450 2C9 (Homo sapiens, UniProt P11712); assay: Inhibition of CYP2C9 (unknown origin) upto 25 uM; type: ADME
Cytochrome P450 1A2 = biological target: T4, Cytochrome P450 1A2 (Homo sapiens, UniProt P05177); assay: Time dependent inhibition of CYP1A2 (unknown origin) upto 25 uM; type: ADME
T4 sequence (P05177 whole entry): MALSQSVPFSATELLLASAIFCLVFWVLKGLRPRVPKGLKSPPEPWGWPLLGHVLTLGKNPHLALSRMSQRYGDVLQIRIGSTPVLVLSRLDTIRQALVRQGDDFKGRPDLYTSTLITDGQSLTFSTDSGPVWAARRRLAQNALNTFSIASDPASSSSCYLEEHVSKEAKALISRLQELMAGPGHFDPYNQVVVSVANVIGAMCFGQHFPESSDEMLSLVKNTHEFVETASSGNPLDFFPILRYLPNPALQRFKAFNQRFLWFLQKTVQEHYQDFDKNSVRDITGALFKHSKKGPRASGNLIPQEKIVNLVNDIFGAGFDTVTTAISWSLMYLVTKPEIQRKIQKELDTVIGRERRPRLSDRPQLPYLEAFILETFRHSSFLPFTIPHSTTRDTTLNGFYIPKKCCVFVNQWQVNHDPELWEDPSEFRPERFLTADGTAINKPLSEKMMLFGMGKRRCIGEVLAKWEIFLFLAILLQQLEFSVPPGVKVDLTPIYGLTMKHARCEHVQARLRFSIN

[8] = AUC (0 to 8 hrs) in female mouse at 100 mg/kg, po administered as single dose; conditions: in vivo

Sequence of Cytochrome P450 2C9 (P11712 whole entry): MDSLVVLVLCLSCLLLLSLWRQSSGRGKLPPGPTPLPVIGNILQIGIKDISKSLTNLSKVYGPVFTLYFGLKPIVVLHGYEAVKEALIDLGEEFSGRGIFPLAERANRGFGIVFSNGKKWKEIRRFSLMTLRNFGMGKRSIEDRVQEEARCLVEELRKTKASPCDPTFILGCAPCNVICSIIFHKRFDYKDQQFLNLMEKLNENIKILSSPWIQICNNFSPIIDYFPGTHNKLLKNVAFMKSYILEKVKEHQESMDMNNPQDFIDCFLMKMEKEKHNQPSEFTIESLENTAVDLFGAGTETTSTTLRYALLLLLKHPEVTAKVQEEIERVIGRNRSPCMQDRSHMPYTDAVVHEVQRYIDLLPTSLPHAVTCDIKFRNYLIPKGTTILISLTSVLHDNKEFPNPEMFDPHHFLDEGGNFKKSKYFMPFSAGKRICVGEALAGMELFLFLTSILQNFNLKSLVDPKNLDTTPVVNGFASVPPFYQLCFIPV

O=C(NC[C@H](c1ccc(Cl)cc1)N1CCOCC1)c1sc(-c2ncccn2)nc1C(F)(F)F
Ki (P2X purinoceptor 7): 13 nM | TDI (Cytochrome P450 2B6): Not Active | Activity [1]: 26.9% | Cp(f) [2]: 22.4 nM | Tmax [3]: 4 h | Cp(f) [4]: 71.2 nM | solubility thermodynamic [5]: 16 µg/mL (≈ 32.1 µM) | inhibition (INH) [6]: Not Active | Cp(f) [7]: 497 nM | inhibition (INH) (Cytochrome P450 2C9): Not Active | TDI (Cytochrome P450 1A2): Not Active | AUC(0-t) at 8 h [8]: 399 µM·h
